Screening data deposited in PubChem BioAssay by several laboratories.
This is a sample that favours compounds with a hit; in the whole collection about 2.1% have one here.
p97 inhibitor – human p97 ATPase inhibition; inhibition, % at 8 µM; P55072; hit rate 0.42% among 220,000; recombinant p97 ATPase, Kinase-Glo ATP luminescence, 3 h; in the data active = inhibition above about 15%;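 note: 0% = DMSO vehicle and 100% = wells lacking enzyme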
Runt-SMMHC FRET – blocks binding of human RUNX1 Runt domain to CBFb-SMMHC. Cerulean-Runt/Venus-CBFb-SMMHC FRET ratio 530/480, 1 h. hit rate 0.74% among 220,000. inhibition, % at 20 µM;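 active = mean inhibition across duplicate retests at 20 µM reaching about 50%, limit read from the data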;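 note: 0% = DMSO wells and 100% = wells with excess untagged CBFb-SMMHC; inhibitors lower the FRET ratio by blocking Runt binding to CBFb-SMMHC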
Tb hexokinase – T. brucei hexokinase 1 inhibition; recombinant TbHK1, G6PDH-coupled NADH A340; inhibition, % at 10 µM; hit rate 0.11% among 220,000; AID 1430;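 active = inhibition of 50% or more in the single-dose primary screen; inactive = inhibition below 50%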
RanGTP-Impb inh – disruptors of Ran-importin-beta complex formation – biochemical, FRET, CFP-Ran, YFP-importin-beta, homogeneous, primary screen; cell-free CFP-Ran/YFP-importin-beta FRET ratio; inhibition, % (test concentration not listed); hit rate 1.1% among 300,000; AID 2216;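 active = more than half of the replicate wells show a fall in the fluorescence ratio signal beyond about 16%, limit read from the data, passing the limit was not always enough; inconclusive = exactly half of the replicate wells pass the set limit; inactive = fewer than half of replicates pass the limit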;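 note: 0% = DMSO wells and 100% = Ran loaded with GDP instead of GTP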
Hck Nef HTS – inhibitors of human Hck kinase activated by Nef. Recombinant Hck-YEEI plus Nef, Z-Lyte FRET kinase assay. inhibition, % at 20 µM. hit rate 0.68% among 220,000. AID 463187;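 active = Hck-Nef kinase inhibition above about 50%, limit read from the data; inactive = inhibition below that limit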;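 note: 0% = DMSO with Hck plus Nef and 100% = Hck alone without Nef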
Target sequence (P08631 whole entry, looked up): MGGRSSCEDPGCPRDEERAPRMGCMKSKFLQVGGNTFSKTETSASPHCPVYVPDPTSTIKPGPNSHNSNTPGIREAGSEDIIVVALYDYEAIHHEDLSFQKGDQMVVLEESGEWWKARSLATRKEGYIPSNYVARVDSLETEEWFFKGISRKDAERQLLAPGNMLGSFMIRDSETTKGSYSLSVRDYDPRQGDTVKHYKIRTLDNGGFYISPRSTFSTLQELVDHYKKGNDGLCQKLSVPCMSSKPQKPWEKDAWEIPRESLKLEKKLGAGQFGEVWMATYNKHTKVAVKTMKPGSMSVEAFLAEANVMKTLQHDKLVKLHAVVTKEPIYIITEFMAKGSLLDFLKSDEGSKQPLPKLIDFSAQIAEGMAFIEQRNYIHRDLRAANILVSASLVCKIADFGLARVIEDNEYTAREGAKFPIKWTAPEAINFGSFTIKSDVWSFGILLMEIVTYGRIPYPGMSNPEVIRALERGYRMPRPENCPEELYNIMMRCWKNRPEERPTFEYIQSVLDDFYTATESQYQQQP
Runt-CBFb FRET – Runt domain-CBFb interaction inhibition; Q01196+Q13951; Cerulean-Runt/Venus-CBFb FRET ratio 530/480, 1 h; inhibition, % at 20 µM; hit rate 0.46% among 220,000;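 active = inhibition over about 50% at 20 µM in the single-dose screen, limit read from the data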;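 note: 0% = DMSO wells and 100% = excess unlabeled CBFb competitor control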
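Buffer or medium: Tris pH 7.5 buffer with BSA. Assay system: Cerulean-labeled Runt domain protein. Amount: each fluorescent fusion protein 100 nM. Read-out basis: loss of energy transfer signal. Incubation: 1 h compound exposure, room temperature. Probe or stimulus: Venus-CBFb binding partner, 100 nM. Detection: FRET, excitation 422 nm, emission at 530 and 480 nm.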
Starred values were filed as active, the others as inactive; ? = inconclusive; . = no result given.

SMILES | p97 inhibitor | Runt-SMMHC FRET | Tb hexokinase | RanGTP-Impb inh | Hck Nef HTS | Runt-CBFb FRET
CCCn1nc(NC(=O)COC)c2cc3cccc(C)c3nc21 | . | . | . | 38* | . | .
CCn1nc(NC(=O)c2ccncc2)c2cc3ccc(C)cc3nc21 | 4 | 8 | -11 | 24* | 4 | 8
O=C(CCCCCn1c(=S)[nH]c2ccc(Br)cc2c1=O)NCC1CCCO1 (stereo unspecified) | 1 | 1 | -1 | 0 | 10 | 0
CCOc1ccc2nc(NCCNC(=O)Nc3ccccc3)c(C#N)cc2c1 | 10 | 25 | 14 | 86* | 25 | 8
Cc1ccc(-n2c(SCC(=O)N3CCOCC3)nnc2-c2ccncc2)cc1C | 4 | 0 | -12 | -4 | 20 | 1
CC1CCCN(C(=O)C2CCN(S(=O)(=O)c3cccc4nsnc34)CC2)C1 (stereo unspecified) | . | . | . | 1 | . | .
N#CC1(C#N)CC(C=O)=C(N)C1(C#N)CC(=O)c1ccc(F)cc1 (stereo unspecified) | -1 | 51* | -8 | 33* | 0 | 21
COc1ccc2nc(C)c3cc(C)oc3c2c1 | -2 | 0 | -3 | . | 0 | 2
CC1CCN=C(N)S1 (stereo unspecified) | . | . | . | -3 | . | .
CCOC(=O)c1c(NC(=O)CSc2ncccn2)sc2c1CCN(Cc1ccccc1)C2 | -11 | 151* | 14 | 135* | 1 | 106*
CCOCCCn1c(=NC(=O)c2ccco2)c(C(=O)OCC)cc2c(=O)n3cccc(C)c3nc21 | -1 | 81* | -30 | 152* | 133* | 12
CN(C)c1ccc(/C=C(\C#N)C(=O)NCc2ccco2)cc1 | 1 | 58* | -4 | ? | 4 | 90*
Cc1cccc(C(=O)N2CCCC(N3CCN(Cc4ccc5c(c4)OCO5)CC3)C2)n1 (stereo unspecified) | . | . | . | 1 | . | .
COc1ccc(-n2nc3cc(C)c(NC(=O)CC(C)C)cc3n2)cc1 | 1 | 2 | -9 | ? | 1 | -2
Cc1ccc(O)c(C(CC(=O)NC(C)C)c2ccccc2)c1 (stereo unspecified) | 5 | -1 | 2 | 0 | 14 | 0
Cc1ccc(C)c(NC(=S)NCCCN2CCOCC2)c1 | 4 | -6 | -5 | -2 | 1 | 0
Cc1cccc(C(=O)Nc2cccc(-c3ccc4nncn4n3)c2)c1 | 3 | -8 | 6 | -1 | 18 | -5
N#CC1=C(N)Oc2cc(N)ccc2C1c1cccc(Br)c1 (stereo unspecified) | . | . | . | 55* | . | .
CCN(CC)c1ccc2cc(S(=O)(=O)c3ccc(C)cc3)c(=O)oc2c1 | 2 | 79* | 30 | 137* | 20 | 4
CC(C)N1CC=C2C(C#N)=C(N)C(C#N)(C#N)C(c3ccccc3)C2C1 (stereo unspecified) | 0 | 63* | -7 | 71* | 16 | 74*
O=C1/C(=C/c2cccs2)SC(=S)N1NS(=O)(=O)c1ccccc1 | -1 | -4 | 22 | -1 | 78* | 0
O=c1[nH]c(Nc2ccccc2Cl)cc2ccccc12 | . | . | . | 39* | . | .
O=C(O)C(O)Cc1c[nH]c2ccccc12 (stereo unspecified) | 6 | 2 | 0 | . | 0 | 0
N=c1c(C(=O)NCC2CCCO2)cc2c(=O)n3ccccc3nc2n1Cc1cccnc1 (stereo unspecified) | 0 | 57* | -11 | 182* | 128* | 18
COc1cc(C2NC(=O)NC(C)=C2C(=O)OCc2ccc(C)cc2)cc(OC)c1O (stereo unspecified) | -8 | 2 | -1 | 66* | 0 | -3
SMILES | p97 inhibitor | Runt-SMMHC FRET | Tb hexokinase | RanGTP-Impb inh | Hck Nef HTS | Runt-CBFb FRET
CCc1nc(SCC(=O)Nc2nccs2)c2oc3ccccc3c2n1 | -11 | -3 | -3 | -3 | 12 | -2
CC(=O)NCCN=C(C)c1sc2ccccc2c1O | 3 | 60 | 0 | 54* | 0 | 26
Cc1cnc(C(=O)OCC(=O)Nc2ccc(C)c(S(=O)(=O)N3CCCCC3)c2)cn1 | 3 | 1 | 0 | 5 | 1 | 2
COc1ccccc1CCC(=O)Nc1cc(S(=O)(=O)N2CCOCC2)ccc1N1CCCC1 | . | . | . | 0 | . | .
Cc1cc(C)c2c(N)c(C(=O)c3cccc(Cl)c3)sc2n1 | 4 | 60* | 5 | 2 | 4 | 87*
CN(C)c1ccc(O)c2c1CC1CC3C(N(C)C)C(=O)C(C(N)=O)=C(O)[C@@]3(O)C(=O)C1=C2O (stereo partly specified) | . | . | . | -2 | . | .
Cc1cc(=O)oc2c(CN(CC(C)C)CC(C)C)c(O)ccc12 | 2 | 77* | -38 | 0 | 63* | 42
Cc1ccc(C(=O)NC2CCC(C)CC2)s1 (stereo unspecified) | . | . | . | 1 | . | .
Cc1cccn2c(=O)c3cc(C(=O)NCC4CCCO4)c(=N)n(CC4CCCO4)c3nc12 (stereo unspecified) | . | . | . | 188* | . | .
CC(=O)Nc1ccc(S(=O)(=O)Nc2nc3ccccc3nc2Sc2nncn2C)cc1 | -6 | 72* | -21 | 36* | 2 | 48
CCC(=O)c1ccc2ncccc2c1 | 3 | -1 | 31 | -3 | 2 | -1
O=C(COC(=O)c1ccccn1)Nc1nc(-c2cccc([N+](=O)[O-])c2)cs1 | -4 | 2 | 4 | -1 | 14 | 2
CC1=C(C(=O)OCC2CCCO2)C(c2ccc(C)cc2)C2=C(CC(C)(C)CC2=O)N1 (stereo unspecified) | -3 | 56* | -5 | 5 | 47 | 20
Cc1onc(-c2ccccc2Cl)c1C(=O)N1CCN(C)CC1 | . | . | . | 1 | . | .
Nc1nc(N)c2nc(-c3ccccc3)c(N)nc2n1 | 10 | 56* | 0 | -1 | 28 | 26
CCOC(=O)C1CCN(C(=O)CN(c2cccc(OC)c2)S(=O)(=O)c2ccccc2)CC1 | -7 | 4 | -5 | 2 | 1 | 0
COc1ccc(-n2nc(N)c(C(N)=O)n2)cc1 | -2 | 4 | -17 | -6 | 14 | 1
CCOCC(=O)Nc1c(C)n(C)n(-c2ccccc2)c1=O | 0 | -2 | 2 | 3 | 23 | -2
N#C/C(=C/c1ccc(N2CCCCCC2)o1)c1ccc(Cl)cc1 | 0 | 26 | 11 | 33* | -26 | 28
Cc1noc(/C=C/c2nn(C)cc2Cl)c1[N+](=O)[O-] | 2 | 1 | -20 | -2 | 8 | 0
CC(=O)Nc1ccc2ccccc2c1 | -2 | 3 | -2 | 2 | -2 | 2
CSc1nc(=S)c2[nH]c(=S)[nH]c2[nH]1 | 5 | 51* | -13 | -2 | -152 | 13
CCCCN1C(=O)Cc2c1nc(N)c1c(N)nc(N(CCC)CCC)c(C#N)c21 | -1 | -2 | -7 | 3 | 15 | 103*
C#CCOCCOCCOCCNc1nc(N2CCN(C(=O)[C@H]([C@@H](C)CC)n3cc([C@@H](N)Cc4ccc(O)cc4)nn3)CC2)nc(N2CCN(C(=O)[C@H](Cc3ccc(O)cc3)n3cc([C@@H](N)CC(C)C)nn3)CC2)n1 | 14 | 3 | 0 | 3 | -5 | 1
COc1cc(OC)c(/C=C2\SC(=O)N(CC(=O)Nc3ccccc3F)C2=O)c(OC)c1 | . | . | . | 46* | . | .
CCCn1nc(NC(=O)c2cccs2)c2cc3cc(C)ccc3nc21 | 1 | 80* | -16 | 72* | 14 | 49
